This is one part of a sample in which hits are shown more often than they occur.
E-sel inducer: induces E-selectin expression in human endothelial cells. P16581. HUVEC E-selectin immunofluorescence imaging; normalized: neutral wells 0, TNF-alpha wells 100. activation, % at 7.58 µM. actives 0.37% (n = 260,000). AID 686992;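 active means mean E-selectin-positive cell signal at least 10% of the positive control, reached in at least 60% of replicates, without over 20% cell loss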
Target sequence (P16581 whole entry, looked up): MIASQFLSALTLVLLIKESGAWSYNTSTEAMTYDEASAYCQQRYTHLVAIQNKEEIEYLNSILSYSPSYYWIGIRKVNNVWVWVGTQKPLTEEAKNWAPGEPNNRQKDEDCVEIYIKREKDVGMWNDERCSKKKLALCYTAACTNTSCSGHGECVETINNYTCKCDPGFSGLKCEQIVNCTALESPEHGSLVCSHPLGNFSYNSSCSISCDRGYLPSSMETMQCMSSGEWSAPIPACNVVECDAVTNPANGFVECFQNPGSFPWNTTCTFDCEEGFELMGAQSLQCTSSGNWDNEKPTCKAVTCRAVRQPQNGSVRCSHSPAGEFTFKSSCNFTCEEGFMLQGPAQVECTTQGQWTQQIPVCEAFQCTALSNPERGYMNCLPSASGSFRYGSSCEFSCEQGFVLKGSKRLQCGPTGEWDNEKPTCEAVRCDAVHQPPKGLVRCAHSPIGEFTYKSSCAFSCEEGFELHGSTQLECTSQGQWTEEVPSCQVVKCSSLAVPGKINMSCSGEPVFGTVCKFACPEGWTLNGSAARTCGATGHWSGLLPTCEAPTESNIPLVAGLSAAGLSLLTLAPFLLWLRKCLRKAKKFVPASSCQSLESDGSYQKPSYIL
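Read-out: % PE-positive cells | Test system: HUVEC | Doses: One compound dose added by pin transfer | Buffer or medium: EGM-2 over gelatin coat | Signal: Immunofluorescence imaging | Benchmarks: TNF-alpha, DMSO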
XiGFP reactiv: reactivates the inactive X chromosome in mouse fibroblasts | activation, % at 7.58 µM | XiGFP mouse fibroblasts, % GFP-positive cells imaging, 3 d; cells co-treated with 5-aza-dC sensitizer; scaled so ellipticine positive control = 100% | actives 0.055% (n = 360,000);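 active means mean normalized replicate activation at least 10% and every replicate at or above 10%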;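 further: 0% = median of on-plate neutral control wells and 100% = ellipticine 6 µM median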
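material = 68-5-11 XiGFP fibroblast line | medium = DMEM plus 5-aza-dC sensitizer | schedule = 3 days compound exposure | benchmarks = positive control ellipticine, 6 µM final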
Numbers without * were called inactive; ? = inconclusive; nt = no result shown; ! = not confirmed by another sample.

SMILES	E-sel inducer	XiGFP reactiv
CCCC#Cc1ccc2c(c1)O[C@@H](CN(C)C(=O)Nc1ccc(OC)cc1)[C@@H](C)CN([C@@H](C)CO)S2(=O)=O	nt	0
CC(C)NC(=O)Nc1ccc2c(c1)CC(=O)N([C@@H](C)CO)C[C@H](C)[C@H](CN(C)Cc1ccc(C(=O)O)cc1)O2	42*	0
O=C(NC(O)C(=O)c1ccccc1)c1ccc(F)cc1 (stereo not drawn)	41*	0
COC(=O)c1cc(S(=O)(=O)NCC2CCN(Cc3ccc(F)cc3)CC2)c[nH]1	nt	0
C/C=C/c1ccc([C@H]2[C@@H](CO)N3C(=O)CN(C(=O)c4cnccn4)C[C@@H]23)cc1	1	0
O=c1oc2cc(O)ccc2cc1-c1nc2c(s1)CCc1ccccc1-2	nt	95*
CC(C)NC(=O)Nc1cccc2c1O[C@H](CN(C)Cc1ccc(Cl)c(Cl)c1)[C@H](C)CN([C@@H](C)CO)C2=O	30*	0
C[C@H](CO)N1C[C@H](C)[C@H](CN(C)S(=O)(=O)c2ccc(F)cc2)OCCCC[C@H](C)Oc2ccc(NC(=O)Nc3ccc(F)cc3)cc2C1=O	0	0
Cn1cnc(S(=O)(=O)NCc2ccccc2)c1	0	0
O=C(C[C@H]1CC[C@H]2[C@@H](COC[C@@H](O)CN2S(=O)(=O)c2cccc(Cl)c2)O1)NCCCN1CCOCC1	0	0
Cc1ccc(NCC(=O)N2CCN(S(=O)(=O)c3ccccc3)CC2)cc1F	32*	0
CCc1cc(C(=O)Nc2nc(-c3ccccn3)cs2)sc1C	29*	0
CN(C)c1ccc(C(=O)NCc2ccc3c(c2)OCO3)cc1	nt	0
C[C@H]1CN([C@@H](C)CO)C(=O)c2cccc(NC(=O)C3CC3)c2O[C@@H]1CN(C)S(=O)(=O)c1cccs1	0	0
Cc1cccc(NS(=O)(=O)c2csc(C(N)=O)c2)c1	0	0
COc1ccc(CN(C)C[C@H]2Oc3ccc(NC(=O)Nc4ccc(F)cc4)cc3CC(=O)N([C@H](C)CO)C[C@@H]2C)cc1	12	0
Cn1cc(-c2ccccc2C(N)=O)c(=O)c2cc(Cl)ccc21	5	0
C[C@H](CO)N1C[C@H](C)[C@H](CN(C)Cc2ccc(Oc3ccccc3)cc2)Oc2c(NC(=O)C3CCOCC3)cccc2C1=O	168*	0
CN(C(=O)COC(=O)c1n[nH]c2ccccc12)c1ccccc1	nt	0
CCCNC(=O)[C@@H]1[C@@H](CO)[C@@H]2Cn3c(ccc(-c4ccccc4F)c3=O)[C@@H]2N1C(=O)C1CCC1	0	0
CO[C@H]1CN(C)C(=O)c2cc(NC(=O)Nc3ccc(Cl)cc3)ccc2OC[C@H](C)NC[C@@H]1C	0	0
Cc1cc(N2CCCC2)ccc1NC(=O)COc1ccccc1	0	2
O=C(COC(=O)/C=C/c1ccccc1)Nc1cccnc1Cl	nt	0
C[C@H](CO)N1C[C@H](C)[C@H](CN(C)C(=O)Nc2ccc3c(c2)OCO3)Oc2ccc(NC(=O)CCCCCC(=O)Nc3ccccc3N)cc2C1=O	23	0
COc1ccc(NC(=O)Nc2ccc3c(c2)C(=O)N([C@@H](C)CO)C[C@@H](C)[C@@H](CN(C)S(=O)(=O)c2ccc(F)cc2)OCCCC[C@@H](C)O3)cc1	nt	0
SMILES	E-sel inducer	XiGFP reactiv
C[C@H]1CN([C@@H](C)CO)C(=O)c2cccc(NC(=O)Nc3ccccc3)c2O[C@H]1CN(C)S(=O)(=O)c1cn(C)cn1	0	-1
Cc1noc(C)c1NC(=O)N(C)C[C@@H]1OCCCC[C@H](C)Oc2ccc(NC(=O)c3ccncc3)cc2C(=O)N([C@@H](C)CO)C[C@@H]1C	0	-1
CCCCn1nc(NC(=O)CCC)c2cc3cc(OC)ccc3nc21	nt	0
C[C@@H]1CN([C@H](C)CO)C(=O)c2cc(NS(=O)(=O)c3cn(C)cn3)ccc2O[C@@H](C)CCCCO[C@H]1CN(C)C(=O)Nc1ccc2c(c1)OCO2	0	-1
CC=Cc1ccc2n(c1=O)C[C@@H]1[C@@H](CO)[C@H](C(=O)NCCC)N(CC3CCOCC3)[C@H]21 (mixture of isomers)	0	0
C[C@@H]1CN([C@@H](C)CO)C(=O)c2cc(NS(=O)(=O)c3cccs3)ccc2O[C@@H]1CN(C)S(C)(=O)=O	154*	0
C[C@@H]1CN([C@H](C)CO)C(=O)c2cccc(NS(=O)(=O)c3cccs3)c2O[C@H]1CN(C)Cc1ccc(Cl)c(Cl)c1	349*	0
COc1cccc(CC(=O)Nc2ccc(S(=O)(=O)N3CCCCC3)cc2)c1	0	0
C[C@@H]1CN([C@H](C)CO)C(=O)c2cc(C#Cc3cccc(F)c3)cnc2O[C@H]1CN(C)C(=O)C1CCC1	67*	1
CCCN(C)C[C@H]1Oc2cc(C#CC3CCCC3)ccc2S(=O)(=O)N([C@H](C)CO)C[C@H]1C	0	0
COc1cccc2c1C(=O)c1c(O)c3c(c(O)c1C2=O)C[C@](O)(C(C)=O)C[C@H]3O[C@@H]1C[C@@H](N)[C@@H](O)[C@@H](C)O1	146*	1
CCN1/C(=C2\SC(=S)N(Cc3ccccc3)C2=O)Sc2ccccc21	-2	1
Cc1noc(C)c1NC(=O)N(C)C[C@H]1Oc2ccc(NS(=O)(=O)c3c(C)noc3C)cc2C(=O)N([C@H](C)CO)C[C@@H]1C	31*!	0
CC(=O)c1ccc(N2CCN(c3ccnc4cc(Cl)ccc34)CC2)cc1	40*	0
Oc1ccc(Br)cc1C=Nc1ccc2c3c(cccc13)CC2	nt	105*
Cc1cccc(NC(=O)CCc2nc3sc4c(c3c(=O)[nH]2)CCCC4)c1	nt	0
COc1ccc(NC(=O)CCCn2c(=S)[nH]c3ccccc3c2=O)cc1	90*	0
C[C@H]1CN([C@@H](C)CO)C(=O)c2cc(NC(=O)Nc3ccc(F)cc3)ccc2O[C@@H]1CN(C)S(=O)(=O)c1cccs1	7	0
COc1cc(C(=O)NC(C)c2ccccc2)ccc1OCC(=O)N1CCOCC1 (stereo not drawn)	0	0
Cc1ccc(C(=O)Nc2cc(C)nn2CCC#N)cc1	32*	0
C[C@H]1CN([C@@H](C)CO)C(=O)Cc2cc(NC(=O)Nc3cccc4ccccc34)ccc2O[C@@H]1CN(C)C(=O)Nc1ccccc1	0	0
CCc1cccc2cc3c(N)c(C(=O)Nc4ccc(S(=O)(=O)N5CCCC5)cc4)sc3nc12	-1	89*
CCOC(=O)c1ccc(N2C(=O)CC(SCC(=O)Nc3ccc(S(N)(=O)=O)cc3)C2=O)cc1 (stereo not drawn)	nt	0
COc1cccc(-c2ccc([C@H]3[C@@H](CO)N4CCCCN(C(=O)c5ccc6c(c5)OCO6)C[C@H]34)cc2)c1	2	0
C(=N\Nc1nc(N2CCOCC2)nc(N2CCOCC2)n1)/c1ccncc1	nt	0
O=C(NCc1ccccc1)c1cccc2c1C(=O)c1ccc(/C=C/c3ccccc3)cc1S2(=O)=O	?	18*
COc1ccc(NS(=O)(=O)c2cccc(Cl)c2)cc1S(=O)(=O)N1CCCCC1	nt	0
COCC(=O)Nc1ccc2c(c1)C(=O)N(C)C[C@H](OC)[C@H](C)CN(CCc1ccccc1)[C@H](C)CO2	0	0
C[C@H](CO)N1C[C@H](C)[C@H](CN(C)S(=O)(=O)c2cn(C)cn2)Oc2ccc(NC(=O)CCCCCC(=O)Nc3ccccc3N)cc2C1=O	-3	0
Cc1ccc(NC(=O)/C=C/c2ccc([N+](=O)[O-])s2)cc1	nt	97*

Assay outcomes (PubChem BioAssay)
